Measured values pooled from the literature.
Lines come from different studies, so protocols differ.
Dipeptidyl peptidase 8: Dipeptidyl peptidase 8 (Homo sapiens, UniProt Q6V1X1)
TACR2: Substance-K receptor (TACR2, Homo sapiens, UniProt P21452)
HDAC1: Histone deacetylase 1 (HDAC1, Homo sapiens, UniProt Q13547)

| SMILES | target | read-out | action | method | concentration | inhibition [%] |
| --- | --- | --- | --- | --- | --- | --- |
| COc1cc(Nc2ncc(F)c(Nc3ccc4c(n3)NC(=O)C(C)(C)O4)n2)cc(OC)c1OC | Cyclin-dependent kinase 11B (CDK11B, Homo sapiens, UniProt P21127) | binding | – | competition with immobilised ligand | 10 µM | 0 |
| CCOC(=O)c1ccc(OC(=O)CCCCCNC(=N)N)cc1 | Dipeptidyl peptidase 8 | enzyme activity | inhibitor | – | 10 µM | 13 |
| Cn1cc(-c2cccc(N3CCc4c(sc5c4CC(C)(C)C5)C3=O)c2CO)cc(Nc2ccncn2)c1=O | Protein kinase C alpha type (PRKCA, Homo sapiens, UniProt P17252) | enzyme activity | inhibitor | – | 1 µM | 5 |
| CCN(CC)CCCC[C@H](NC(=O)[C@H](CC(C)C)NC(=O)[C@H](C)NC(=O)[C@H](Cc1ccccc1)NC(=O)c1ccc(C(C)(C)C)cc1)C(=O)N[C@@H](CO)C(=O)OC | Mu-type opioid receptor (OPRM1, Homo sapiens, UniProt P35372) | ligand displacement | – | radioligand | 10 µM | 51 |
| C#Cc1n[nH]c2c(-c3cn(C(C)c4ccccn4)c(=O)[nH]c3=O)cc(F)cc12 (stereo not shown) | Glycogen synthase kinase-3 alpha (GSK3A, Homo sapiens, UniProt P49840) | enzyme activity | inhibitor | – | 1 µM | 4.6 |
| N#Cc1ccc(NCCNCC(=O)N2N=CCC2C#N)nc1 (stereo not shown) | Dipeptidyl peptidase 8 | enzyme activity | inhibitor | – | 100 µM | 81 |
| C[C@H](C(=O)N[C@H]1COc2ccccc2[C@@H]1S(C)(=O)=O)c1ccc(F)cc1 | TACR2 | cell-free assay | – | – | 10 µM | -21 |
| CN(C)C(=O)COC(=O)Cc1ccc(OC(=O)c2ccc(NC(=N)N)cc2)cc1 | Ubiquitin carboxyl-terminal hydrolase 8 (USP8, Homo sapiens, UniProt P40818) | enzyme activity | inhibitor | – | 10 µM | 0 |
| Cn1cc(-c2cc(F)cc(N3CCn4c(cc5c4CCCC5)C3=O)c2CO)cc(Nc2ccc(N3CCN(C4COC4)CC3)cn2)c1=O | Testis-specific serine/threonine-protein kinase 2 (TSSK2, Homo sapiens, UniProt Q96PF2) | enzyme activity | inhibitor | – | 0.1 µM | 17 |
| COCc1c(-c2cc3cc(C)cc(OC)c3s2)c2c(N)ncnn2c1CN1CCNC(=O)C1 | Nitric oxide synthase 1 (Nos1, Rattus norvegicus, UniProt P29476) | enzyme activity | inhibitor | – | 10 µM | -8 |
| N=C(N)c1ccc2cc(OC(=O)c3ccc(N=C(N)N)cc3)ccc2c1 | Dipeptidyl peptidase 8 | enzyme activity | inhibitor | – | 10 µM | 8 |
| O=C(CCCCCCC(=O)Nc1ccccc1)NO | HDAC1 | enzyme activity | inhibitor | – | 0.1 µM | 66.3 |
| O=c1ccc2cc3ccoc3cc2o1 | Histone deacetylase 8 (HDAC8, Homo sapiens, UniProt Q9BY41) | enzyme activity | inhibitor | – | 10 µM | 30.7 |
| O=C(CNC(=O)c1coc(-c2ccccc2O)n1)Nc1ccccc1 | HDAC1 | enzyme activity | inhibitor | – | 20 µM | 26 |
| C#Cc1n[nH]c2c(-c3cn([C@@H](C)c4ccccc4)c(=O)[nH]c3=O)cc(F)cc12 | Tyrosine-protein kinase Yes (YES1, Homo sapiens, UniProt P07947) | enzyme activity | inhibitor | – | 0.1 µM | -3.5 |
| c1ccc(C(NCCNC(c2ccccc2)c2ccccc2)c2ccccc2)cc1 | TACR2 | cell-free assay | – | – | 10 µM | 40 |
